Activity calls are given as the source filed them. No cut-off for these calls is given here.
Assays:
[1] = target: T1, Bromodomain-containing protein 4 (Homo sapiens, UniProt O60885); test: Displacement of fluorescein-labeled MS574 from recombinant human BRD4 BrD2 after 1 hr by fluorescence anisotropy assay
Outline: (§1)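 Competition fluorescence anisotropy with His-tag-removed recombinant bromodomain (Ni-IDA purified, thrombin cleaved) at 0.25–1 µM, chosen so that 50–80% of probe is bound. FITC-labeled probe at 80 nM (≤2Kd), unlabeled ligand titrated, in PBS pH 7.4, read after 1 h at 25 °C. IC50 from curve fit, converted to Ki with the Nikolovska-Coleska correction to Cheng-Prusoff (one-site competitive). The resolvable Ki is limited by the probe Kd.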

[2] = target: T1, Bromodomain-containing protein 4; test: Displacement of fluorescein-labeled MS574 from recombinant human BRD4 BrD1 after 1 hr by fluorescence anisotropy assay; outline: as §1
[3] = target: Bromodomain-containing protein 4 (Mus musculus) (UniProt Q9ESU6); test: (§2) Inhibition of BRD4 in LPS-stimulated mouse RAW264.7 cells assessed as inhibition of NF-kappaB-mediated IL-6 expression preincubated for 30 mins followed by LPS stimulation measured after 24 hrs by ELISA; assay type: cell-based
Outline: (§3)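 RAW264.7 cells grown in DMEM/10% FBS at 37 °C, 5% CO2, plated at 3 × 10^5 cells/mL, pretreated with inhibitor for 30 min. Medium was then replaced with LPS (1 µg/mL) plus inhibitor for 24 h. Compounds were diluted from DMSO to 0.28–50000 nM, final DMSO 0.05% (v/v). Supernatant IL-6 was measured by mouse ELISA read at 570 nm.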

[4] = target: T2, Bromodomain-containing protein 4 (Mus musculus, UniProt Q9ESU6); test: as §2; assay type: cell-based; outline: as §3
RAW264.7 = test: Cytotoxicity against mouse RAW264.7 cells assessed as cell viability up to 100 uM after 24 hrs by MTT assay; assay type: cell-based; conditions: raw264.7, 24 h
Outline: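 RAW264.7 macrophages seeded at 1 × 10^4 cells/well, settled 18 h at 37 °C, then exposed to inhibitors up to 100 µM for 24 h. Compounds were predissolved in DMSO and diluted in medium, final DMSO 0.05% (v/v). MTT (4 mg/ml) was added for 4 h at 37 °C, formazan solubilized in DMSO, and absorbance read at 570/630 nm.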

[5] = target: Bromodomain-containing protein 4 (Mus musculus) (UniProt Q9ESU6); test: (§4) Inhibition of BRD4 in LPS-stimulated mouse RAW264.7 cells assessed as inhibition of NF-kappaB-mediated nitric oxide production preincubated for 30 mins followed by LPS stimulation measured after 24 hrs by spectrophotometric analysis; assay type: cell-based
Outline: (§5)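 RAW264.7 cells in DMEM/10% FBS, plated at 3 × 10^5 cells/mL, pretreated with inhibitor 30 min, then LPS (1 µg/mL) plus inhibitor for 24 h. Inhibitor concentrations 0.28–50000 nM from DMSO stock, final DMSO 0.05% (v/v). Nitrite in the supernatant was measured spectrophotometrically at 520 nm.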

[6] = target: T2, Bromodomain-containing protein 4; test: as §4; assay type: cell-based; outline: as §5
CREB-binding protein = CREB-binding protein (Homo sapiens, UniProt Q92793); test: Displacement of fluorescein-labeled MS226 from recombinant human CBP bromodomain after 1 hr by fluorescence anisotropy assay; outline: as §1
CREB-binding protein, sequence (Q92793 whole entry): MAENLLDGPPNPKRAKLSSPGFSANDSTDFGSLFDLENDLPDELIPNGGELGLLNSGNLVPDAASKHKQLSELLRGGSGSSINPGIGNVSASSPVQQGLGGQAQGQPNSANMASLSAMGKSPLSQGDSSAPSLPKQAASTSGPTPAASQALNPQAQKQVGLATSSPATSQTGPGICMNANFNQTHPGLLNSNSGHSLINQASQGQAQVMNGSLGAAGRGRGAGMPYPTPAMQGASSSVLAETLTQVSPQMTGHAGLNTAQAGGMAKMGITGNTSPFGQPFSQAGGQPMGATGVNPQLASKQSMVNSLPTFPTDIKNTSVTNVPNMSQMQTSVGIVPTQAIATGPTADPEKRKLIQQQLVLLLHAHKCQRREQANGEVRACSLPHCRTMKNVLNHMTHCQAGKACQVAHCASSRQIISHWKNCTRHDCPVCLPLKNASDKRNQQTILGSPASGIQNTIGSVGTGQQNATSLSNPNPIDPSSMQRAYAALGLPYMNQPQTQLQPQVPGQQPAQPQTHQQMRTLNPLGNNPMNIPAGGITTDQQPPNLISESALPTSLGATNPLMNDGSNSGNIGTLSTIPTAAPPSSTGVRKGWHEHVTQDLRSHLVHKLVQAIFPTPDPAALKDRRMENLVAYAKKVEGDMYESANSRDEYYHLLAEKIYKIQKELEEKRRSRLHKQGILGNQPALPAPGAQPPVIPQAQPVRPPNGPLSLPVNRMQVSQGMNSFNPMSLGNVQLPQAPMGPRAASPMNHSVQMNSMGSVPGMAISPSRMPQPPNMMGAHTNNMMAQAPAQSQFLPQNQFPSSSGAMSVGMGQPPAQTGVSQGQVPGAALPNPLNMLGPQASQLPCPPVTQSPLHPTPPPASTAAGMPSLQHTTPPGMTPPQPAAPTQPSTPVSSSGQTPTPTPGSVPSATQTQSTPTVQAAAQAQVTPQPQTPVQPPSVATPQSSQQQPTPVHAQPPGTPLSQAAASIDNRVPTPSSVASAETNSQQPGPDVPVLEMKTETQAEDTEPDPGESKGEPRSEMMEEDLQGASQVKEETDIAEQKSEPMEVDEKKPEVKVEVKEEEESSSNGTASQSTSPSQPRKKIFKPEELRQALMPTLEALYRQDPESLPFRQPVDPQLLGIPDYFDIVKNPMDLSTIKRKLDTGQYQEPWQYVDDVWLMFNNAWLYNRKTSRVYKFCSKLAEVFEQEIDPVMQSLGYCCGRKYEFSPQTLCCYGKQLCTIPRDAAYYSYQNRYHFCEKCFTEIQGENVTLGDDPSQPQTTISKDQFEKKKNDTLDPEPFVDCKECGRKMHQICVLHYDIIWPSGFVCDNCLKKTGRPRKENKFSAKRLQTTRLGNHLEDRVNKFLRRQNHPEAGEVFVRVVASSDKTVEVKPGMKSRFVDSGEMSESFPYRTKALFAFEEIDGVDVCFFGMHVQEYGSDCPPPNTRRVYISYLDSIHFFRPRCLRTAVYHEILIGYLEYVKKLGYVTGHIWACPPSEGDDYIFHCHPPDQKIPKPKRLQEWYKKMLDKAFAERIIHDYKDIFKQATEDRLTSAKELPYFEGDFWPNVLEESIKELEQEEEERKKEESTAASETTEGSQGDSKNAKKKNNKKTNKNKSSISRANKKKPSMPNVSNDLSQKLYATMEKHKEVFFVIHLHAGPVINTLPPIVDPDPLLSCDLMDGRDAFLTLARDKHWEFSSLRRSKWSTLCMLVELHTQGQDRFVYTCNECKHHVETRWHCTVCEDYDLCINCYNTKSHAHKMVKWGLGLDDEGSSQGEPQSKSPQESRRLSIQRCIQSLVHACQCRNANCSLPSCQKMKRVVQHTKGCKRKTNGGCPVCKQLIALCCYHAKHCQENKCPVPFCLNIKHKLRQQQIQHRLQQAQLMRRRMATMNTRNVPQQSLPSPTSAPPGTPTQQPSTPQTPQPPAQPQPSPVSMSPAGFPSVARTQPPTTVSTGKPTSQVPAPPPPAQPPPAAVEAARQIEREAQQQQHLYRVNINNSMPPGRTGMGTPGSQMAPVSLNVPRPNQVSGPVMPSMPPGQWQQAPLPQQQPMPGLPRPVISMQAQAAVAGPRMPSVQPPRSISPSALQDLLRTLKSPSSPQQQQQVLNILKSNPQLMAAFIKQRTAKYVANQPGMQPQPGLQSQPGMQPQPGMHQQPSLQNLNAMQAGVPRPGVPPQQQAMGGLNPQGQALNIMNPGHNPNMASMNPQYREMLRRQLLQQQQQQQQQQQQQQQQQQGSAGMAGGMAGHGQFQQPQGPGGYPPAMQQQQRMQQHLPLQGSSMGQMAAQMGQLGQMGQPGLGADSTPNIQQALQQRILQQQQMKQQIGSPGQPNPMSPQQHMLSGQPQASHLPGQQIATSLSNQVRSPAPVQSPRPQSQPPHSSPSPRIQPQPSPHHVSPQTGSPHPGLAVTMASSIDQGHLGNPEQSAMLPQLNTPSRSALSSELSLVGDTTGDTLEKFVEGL

[7] = target: T3, Bromodomain-containing protein 3 (Homo sapiens, UniProt Q15059); test: Displacement of fluorescein-labeled MS574 from recombinant human BRD3 BrD1 after 1 hr by fluorescence anisotropy assay; outline: as §1
T3 sequence (Q15059 whole entry): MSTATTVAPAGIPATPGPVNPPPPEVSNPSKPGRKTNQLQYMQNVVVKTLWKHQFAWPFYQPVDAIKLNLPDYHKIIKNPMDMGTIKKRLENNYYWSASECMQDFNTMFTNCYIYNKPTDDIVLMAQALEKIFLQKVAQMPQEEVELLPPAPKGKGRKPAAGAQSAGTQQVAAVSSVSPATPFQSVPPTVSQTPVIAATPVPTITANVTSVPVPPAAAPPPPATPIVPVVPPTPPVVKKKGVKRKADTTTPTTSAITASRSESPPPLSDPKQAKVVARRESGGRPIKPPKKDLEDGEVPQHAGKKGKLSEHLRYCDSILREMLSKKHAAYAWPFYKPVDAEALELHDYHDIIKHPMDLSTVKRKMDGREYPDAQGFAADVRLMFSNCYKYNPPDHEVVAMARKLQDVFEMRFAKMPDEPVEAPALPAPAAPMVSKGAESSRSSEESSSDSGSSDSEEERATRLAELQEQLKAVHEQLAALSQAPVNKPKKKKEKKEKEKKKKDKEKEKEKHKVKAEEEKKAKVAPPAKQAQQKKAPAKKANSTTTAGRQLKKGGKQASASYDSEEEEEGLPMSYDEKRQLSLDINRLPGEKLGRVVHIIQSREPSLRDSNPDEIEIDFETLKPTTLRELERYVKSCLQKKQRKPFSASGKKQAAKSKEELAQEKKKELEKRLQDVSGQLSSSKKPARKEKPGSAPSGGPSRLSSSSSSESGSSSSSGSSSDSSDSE

[8] = target: T4, Bromodomain-containing protein 7 (Homo sapiens, UniProt Q9NPI1); test: Displacement of fluorescein-labeled MS226 from recombinant human BRD7 after 1 hr by fluorescence anisotropy assay; outline: as §1
T4 sequence (Q9NPI1 whole entry): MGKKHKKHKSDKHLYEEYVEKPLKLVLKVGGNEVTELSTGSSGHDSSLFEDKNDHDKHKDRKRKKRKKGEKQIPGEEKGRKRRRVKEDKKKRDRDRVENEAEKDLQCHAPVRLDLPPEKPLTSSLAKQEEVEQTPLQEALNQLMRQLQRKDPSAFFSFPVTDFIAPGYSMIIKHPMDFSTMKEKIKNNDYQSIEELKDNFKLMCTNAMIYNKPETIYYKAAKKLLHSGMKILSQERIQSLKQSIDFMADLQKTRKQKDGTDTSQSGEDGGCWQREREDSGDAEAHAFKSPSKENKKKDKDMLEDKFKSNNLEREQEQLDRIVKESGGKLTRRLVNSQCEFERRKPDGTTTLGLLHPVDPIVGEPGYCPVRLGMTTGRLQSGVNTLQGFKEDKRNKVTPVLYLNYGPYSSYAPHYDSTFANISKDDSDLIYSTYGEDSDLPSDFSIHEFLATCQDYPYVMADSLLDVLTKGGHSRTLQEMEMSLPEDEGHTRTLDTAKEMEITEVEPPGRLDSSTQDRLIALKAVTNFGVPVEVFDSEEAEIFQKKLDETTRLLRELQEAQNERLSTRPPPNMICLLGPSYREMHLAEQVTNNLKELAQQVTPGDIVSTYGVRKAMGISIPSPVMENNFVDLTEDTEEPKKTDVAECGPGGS

[9] = target: T3, Bromodomain-containing protein 3; test: Displacement of fluorescein-labeled MS574 from recombinant human BRD3 BrD2 after 1 hr by fluorescence anisotropy assay; outline: as §1
[10] = target: SWI/SNF-related matrix-associated actin-dependent regulator of chromatin subfamily A member 4 (Homo sapiens, UniProt P51532); test: Displacement of fluorescein-labeled MS239 from recombinant human SMARCA4 bromodomain after 1 hr by fluorescence anisotropy assay; outline: as §1
SWI/SNF-related matrix-associated actin-dependent regulator of chromatin subfamily A member 4, sequence (P51532 whole entry): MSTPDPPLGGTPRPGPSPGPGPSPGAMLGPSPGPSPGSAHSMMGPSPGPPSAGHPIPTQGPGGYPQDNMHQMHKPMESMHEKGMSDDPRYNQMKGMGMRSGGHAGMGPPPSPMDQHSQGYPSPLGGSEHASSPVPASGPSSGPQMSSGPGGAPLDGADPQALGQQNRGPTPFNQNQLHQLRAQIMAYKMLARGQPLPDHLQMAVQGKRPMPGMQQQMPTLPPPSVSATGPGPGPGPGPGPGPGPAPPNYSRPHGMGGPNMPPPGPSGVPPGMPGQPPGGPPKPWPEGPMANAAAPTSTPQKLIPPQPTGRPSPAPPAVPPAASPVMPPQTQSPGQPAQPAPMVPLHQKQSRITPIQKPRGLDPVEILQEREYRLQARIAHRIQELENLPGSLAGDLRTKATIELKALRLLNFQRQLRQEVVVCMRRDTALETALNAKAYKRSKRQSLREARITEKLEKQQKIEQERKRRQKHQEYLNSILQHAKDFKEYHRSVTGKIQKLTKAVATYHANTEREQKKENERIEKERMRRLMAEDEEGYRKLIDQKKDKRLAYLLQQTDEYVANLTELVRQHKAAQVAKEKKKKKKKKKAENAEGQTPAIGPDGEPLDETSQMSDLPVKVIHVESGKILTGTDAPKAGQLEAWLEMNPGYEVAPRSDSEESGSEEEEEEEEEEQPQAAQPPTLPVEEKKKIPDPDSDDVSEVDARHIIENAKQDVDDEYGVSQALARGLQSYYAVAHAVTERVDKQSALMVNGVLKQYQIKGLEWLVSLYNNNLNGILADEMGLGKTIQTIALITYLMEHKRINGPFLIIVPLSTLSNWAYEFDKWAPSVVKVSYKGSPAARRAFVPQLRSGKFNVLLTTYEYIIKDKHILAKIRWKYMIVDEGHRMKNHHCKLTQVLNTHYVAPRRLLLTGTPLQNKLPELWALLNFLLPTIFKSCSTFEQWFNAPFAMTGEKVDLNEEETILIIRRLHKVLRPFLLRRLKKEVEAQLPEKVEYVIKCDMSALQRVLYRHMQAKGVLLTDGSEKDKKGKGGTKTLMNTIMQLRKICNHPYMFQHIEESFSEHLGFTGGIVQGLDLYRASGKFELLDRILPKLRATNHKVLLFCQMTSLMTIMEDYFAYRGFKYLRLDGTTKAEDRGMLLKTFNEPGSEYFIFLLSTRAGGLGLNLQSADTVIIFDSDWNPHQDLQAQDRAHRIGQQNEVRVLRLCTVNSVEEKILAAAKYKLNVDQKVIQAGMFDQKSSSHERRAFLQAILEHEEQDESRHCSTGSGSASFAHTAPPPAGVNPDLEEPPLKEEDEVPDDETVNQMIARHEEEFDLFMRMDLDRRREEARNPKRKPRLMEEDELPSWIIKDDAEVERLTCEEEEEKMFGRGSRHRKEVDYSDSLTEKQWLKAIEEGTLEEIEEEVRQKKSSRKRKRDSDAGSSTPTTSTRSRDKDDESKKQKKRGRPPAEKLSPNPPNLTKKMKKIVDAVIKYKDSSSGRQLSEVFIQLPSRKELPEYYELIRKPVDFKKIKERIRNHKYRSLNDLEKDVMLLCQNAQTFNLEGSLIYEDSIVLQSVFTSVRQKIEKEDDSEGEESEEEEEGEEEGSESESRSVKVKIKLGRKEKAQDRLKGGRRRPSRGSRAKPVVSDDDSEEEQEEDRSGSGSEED

[11] = target: Histone acetyltransferase KAT2B (Homo sapiens, UniProt Q92831); test: Displacement of fluorescein-labeled MS239 from recombinant human PCAF after 1 hr by fluorescence anisotropy assay; outline: as §1
[12] = target: Nucleosome-remodeling factor subunit BPTF (Homo sapiens, UniProt Q12830); test: Displacement of fluorescein-labeled MS239 from recombinant human BPTF after 1 hr by fluorescence anisotropy assay; outline: as §1

Structure (SMILES)	Ki [1]	Ki ([2]; read-out: Ki)	further results
Cc1cc(C)c(S(=O)(=O)O)cc1/N=N/c1cc(C)c(O)c(C)c1	6.37 µM	4.92 µM	–
Cc1nc(/N=N/c2ccc(S(=O)(=O)Nc3ccccn3)cc2)c(CO)c(C=O)c1O	–	–	inhibition [2]: inactive
O=S(=O)(Nc1ccccn1)c1ccc(/N=N/c2ccc(O)c3ccccc23)cc1	–	–	inhibition [2]: Active
Cc1nc(/N=N/c2ccc(S(=O)(=O)Nc3ccccn3)cc2)c(CO)c(C)c1O	–	–	inhibition [2]: inactive
Cc1cc(/N=N/c2ccc(S(=O)(=O)Nc3cc(Cl)ccn3)cc2)cc(C)c1O	5.92 µM	0.9 µM	–
O=S(=O)(Nc1ccccn1)c1ccc(/N=N/c2cc(Cl)c(O)c(Cl)c2)cc1	4.89 µM	1.27 µM	–
CC1(C)Cc2c(/N=N/c3ccc(S(=O)(=O)Nc4ccccn4)cc3)ccc(O)c2O1	–	–	inhibition [2]: Active
Cc1cc(/N=N/c2ccc(S(=O)(=O)Nc3ccccn3)cc2)cc(Cl)c1O	4.81 µM	1.4 µM	–
Cc1cc(/N=N/c2ccc(S(=O)(=O)Nc3ccccn3)cc2)cc(C)c1O	4.3 µM	0.91 µM	inhibition [3]: Dose-dependent effect; IC50 [4]: 16 µM; Activity (RAW264.7): Non-toxic; inhibition [5]: Dose-dependent effect; IC50 [6]: 46.3 µM; Ki (CREB-binding protein): 7.15 µM; Ki [7]: 1.64 µM; Ki [8]: 3.54 µM; Ki [9]: 2.48 µM; Ki ([2]; read-out: pKi (converted)): 0.912 µM; Ki [10]: < 6.56 µM
Cc1cc(/N=N/c2ccc(S(=O)(=O)Nc3cccc(C(F)(F)F)c3)cc2)cc(C)c1O	7.77 µM	6.13 µM	–
Cc1cc(/N=N/c2ccc(S(=O)(=O)Nc3ccc(C(=O)O)cn3)cc2)cc(C)c1O	1.38 µM	0.32 µM	–
Cc1cc(/N=N/c2ccc(S(=O)(=O)N(C)c3ccccn3)cc2)cc(C)c1O	7.12 µM	7.89 µM	–
O=S(=O)(Nc1ccccn1)c1ccc(/N=N/c2ccc(O)c(C(F)(F)F)c2)cc1	6.83 µM	9.45 µM	–
O=S(=O)(Nc1ccccn1)c1ccc(/N=N/c2ccc(O)c3c2NCCC3)cc1	–	–	inhibition [2]: Active
O=S(=O)(Nc1ccccn1)c1ccc(/N=N/c2ccc(O)c(Cl)c2)cc1	6.16 µM	1.3 µM	–
CC(=O)Nc1c(C)cc(/N=N/c2ccc(S(=O)(=O)Nc3ccccn3)cc2)cc1C	–	–	inhibition [1]: inactive; inhibition [2]: inactive
CC(C)(C)c1cc(/N=N/c2ccc(S(=O)(=O)Nc3ccccn3)cc2)cc(C(C)(C)C)c1O	–	–	inhibition [1]: inactive; inhibition [2]: inactive
COc1cc(/N=N/c2ccc(S(=O)(=O)Nc3ccccn3)cc2)c(N)cc1O	5.39 µM	1.28 µM	–
Cc1cc(/N=N/c2ccc(S(=O)(=O)Nc3ccc(Br)cn3)cc2)cc(C)c1O	38.7 µM	6.54 µM	–
Cc1cc(/N=N/c2ccc(S(=O)(=O)Nc3ccc(Cl)cn3)cc2)cc(C)c1O	5.84 µM	0.73 µM	–
Cc1cc(/N=N/c2ccc(S(=O)(=O)Nc3ccc(F)cn3)cc2)cc(C)c1O	3.44 µM	1.3 µM	–
Cc1cc(/N=N/c2ccc(S(=O)(=O)NCc3ccc(C(F)(F)F)cc3)cc2)cc(C)c1O	> 100 µM	> 100 µM	–

Structure (SMILES)	Ki [1]	Ki ([2]; read-out: Ki)	further results
Cc1cc(/N=N/c2ccc(S(=O)(=O)Nc3ccccn3)cc2)c(N)c(Cl)c1O	–	–	inhibition [3]: Dose-dependent effect; IC50 [4]: 3.8 µM; Activity (RAW264.7): Non-toxic; inhibition [5]: Dose-dependent effect; IC50 [6]: 3.4 µM; Ki (CREB-binding protein): 5.59 µM; Ki [7]: 0.24 µM; Ki [8]: < 1.43 µM; Ki [11]: < 3.34 µM; Ki [9]: 0.32 µM; Ki [10]: < 6.56 µM; Ki [12]: 1.62 µM
Cc1cc(/N=N/c2ccc(S(=O)(=O)Nc3ccccn3)cc2)ccc1O	8.2 µM	6.43 µM	–
Cc1nc(/N=N/c2ccc(S(=O)(=O)Nc3ccccn3)cc2)c(CO)c(CN)c1O	–	–	inhibition [2]: inactive
Cc1cc(/N=N/c2cc(S(=O)(=O)O)c(C)cc2C)c(N)cc1O [ISCHEMIN]	19.7 µM	10.8 µM	–
O=S(=O)(Nc1ccccn1)c1ccc(/N=N/c2ccc(O)c(Br)c2)cc1	4.69 µM	4.67 µM	–
COc1ccc(NS(=O)(=O)c2ccc(/N=N/c3cc(C)c(O)c(C)c3)cc2)nc1	2.23 µM	0.5 µM	–
COc1ccc(NS(=O)(=O)c2ccc(/N=N/c3cc(C)c(O)c(C)c3)cc2)cc1	6.59 µM	6.48 µM	–
Cc1cc(/N=N/c2ccc(S(=O)(=O)Nc3ccccn3)cc2)nc(C)c1O	24.6 µM	2.31 µM	–
CC(C)c1cc(/N=N/c2ccc(S(=O)(=O)Nc3ccccn3)cc2)cc(C(C)C)c1O	–	–	inhibition [1]: inactive; inhibition [2]: inactive
Cc1nc(/N=N/c2ccc(S(=O)(=O)Nc3ccccn3)cc2)c(C)c(C)c1O	9.1 µM	6.02 µM	–
Cc1cc(/N=N/c2cccc(S(=O)(=O)Nc3ccccn3)c2)cc(C)c1O	40.4 µM	5.97 µM	–
O=S(=O)(Nc1ccccn1)c1ccc(/N=N/c2ccc(O)c3c2CCCC3)cc1	–	–	inhibition [2]: Active
COc1cc(/N=N/c2cc(C)c(O)c(C)c2)ccc1S(=O)(=O)Nc1ccccn1	7.77 µM	3.13 µM	–
O=S(=O)(Nc1ccccn1)c1ccc(/N=N/c2ccc(O)c(O)c2)cc1	3.91 µM	4.59 µM	–
Cc1cc(/N=N/c2ccc(S(=O)(=O)Nc3ccccn3)cc2)cc(Br)c1O	4.48 µM	2.79 µM	–
Cc1cc(/N=N/c2ccc(S(=O)(=O)Nc3ccc(F)cc3)cc2)cc(C)c1O	8.87 µM	1.84 µM	–
Cc1cc(/N=N/c2ccc(S(=O)(=O)Nc3ccccn3)cc2)c(N)cc1O	–	–	inhibition [3]: Dose-dependent effect; IC50 [4]: 4.9 µM; Activity (RAW264.7): Non-toxic; inhibition [5]: Dose-dependent effect; IC50 [6]: 3.8 µM; Ki (CREB-binding protein): 2.18 µM; Ki [7]: 0.1 µM; Ki [8]: 2.72 µM; Ki [11]: 5.52 µM; Ki [9]: 0.14 µM; Ki [10]: 7.97 µM; Ki [12]: 6.06 µM
Cc1cc(/N=N/c2ccc(S(=O)(=O)Nc3ccc(C(N)=O)cc3)cc2)cc(C)c1O	12.2 µM	9.6 µM	–
Cc1cc(/N=N/c2ccc(S(=O)(=O)Nc3ccc(C(F)(F)F)cc3)cc2)cc(C)c1O	7.14 µM	10.7 µM	–
COc1c(C)cc(/N=N/c2ccc(S(=O)(=O)Nc3ccccn3)cc2)cc1C	–	–	inhibition [1]: inactive; inhibition [2]: inactive
O=S(=O)(Nc1ccccn1)c1ccc(/N=N/c2cc(Br)c(O)c(Br)c2)cc1	4.29 µM	0.52 µM	–
Cc1cc(/N=N/c2ccc(S(=O)(=O)Nc3ccccn3)cc2)cc(O)c1O	3.27 µM	2.39 µM	–
